Measured values taken from ChEMBL document CHEMBL4627284, “Pyrimethamine conjugated histone deacetylase inhibitors: Design, synthesis and evidence for triple negative breast cancer selective cytotoxicity” (Bioorg Med Chem, 2020).
Calls of active or inactive are those of the source. The calls are words filed in the database; no cut-off is given here.

How the values were obtained:
[1] = biological target: T1, Protein deacetylase HDAC6 (Homo sapiens, UniProt Q9UBN7); assay: Inhibition of human recombinant HDAC6 using fluorogenic HDAC substrate 3 preincubated for 30 mins followed by substrate addition and measured after 15 mins by fluorogenic assay
T1 sequence (Q9UBN7 whole entry): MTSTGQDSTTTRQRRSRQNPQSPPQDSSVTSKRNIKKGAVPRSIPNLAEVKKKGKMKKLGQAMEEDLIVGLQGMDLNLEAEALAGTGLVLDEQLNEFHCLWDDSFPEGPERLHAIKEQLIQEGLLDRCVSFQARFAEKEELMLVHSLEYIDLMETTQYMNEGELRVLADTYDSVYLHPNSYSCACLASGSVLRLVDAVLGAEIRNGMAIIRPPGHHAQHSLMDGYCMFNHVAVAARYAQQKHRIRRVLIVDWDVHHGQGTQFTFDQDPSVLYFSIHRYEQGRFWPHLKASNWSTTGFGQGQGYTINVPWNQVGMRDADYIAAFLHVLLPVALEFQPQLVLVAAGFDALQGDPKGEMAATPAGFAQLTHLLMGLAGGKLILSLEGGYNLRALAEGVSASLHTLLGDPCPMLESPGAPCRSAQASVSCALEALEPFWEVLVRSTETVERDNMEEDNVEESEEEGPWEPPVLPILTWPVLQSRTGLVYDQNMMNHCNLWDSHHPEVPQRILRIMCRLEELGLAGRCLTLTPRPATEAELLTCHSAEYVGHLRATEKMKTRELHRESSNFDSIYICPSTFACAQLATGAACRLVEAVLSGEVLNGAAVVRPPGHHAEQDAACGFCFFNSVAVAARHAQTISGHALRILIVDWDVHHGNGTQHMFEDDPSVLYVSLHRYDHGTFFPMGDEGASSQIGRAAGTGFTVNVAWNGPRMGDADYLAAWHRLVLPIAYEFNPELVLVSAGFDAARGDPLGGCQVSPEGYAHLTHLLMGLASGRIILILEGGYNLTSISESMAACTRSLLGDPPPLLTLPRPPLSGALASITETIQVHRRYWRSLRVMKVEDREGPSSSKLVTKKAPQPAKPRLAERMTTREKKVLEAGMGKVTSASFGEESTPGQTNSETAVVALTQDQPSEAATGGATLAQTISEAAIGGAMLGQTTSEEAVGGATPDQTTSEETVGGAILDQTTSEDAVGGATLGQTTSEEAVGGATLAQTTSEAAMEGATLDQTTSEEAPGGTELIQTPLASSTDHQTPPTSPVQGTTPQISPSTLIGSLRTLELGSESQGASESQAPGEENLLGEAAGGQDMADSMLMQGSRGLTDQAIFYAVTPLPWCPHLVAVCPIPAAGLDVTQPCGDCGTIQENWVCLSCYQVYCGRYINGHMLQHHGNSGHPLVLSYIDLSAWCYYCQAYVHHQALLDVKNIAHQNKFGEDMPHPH

[2] = biological target: T2, Histone deacetylase 8 (Homo sapiens, UniProt Q9BY41); assay: Inhibition of human recombinant HDAC8 using fluorogenic HDAC substrate class 2A preincubated for 30 mins followed by substrate addition and measured after 15 mins by fluorogenic assay
T2 sequence (Q9BY41 whole entry): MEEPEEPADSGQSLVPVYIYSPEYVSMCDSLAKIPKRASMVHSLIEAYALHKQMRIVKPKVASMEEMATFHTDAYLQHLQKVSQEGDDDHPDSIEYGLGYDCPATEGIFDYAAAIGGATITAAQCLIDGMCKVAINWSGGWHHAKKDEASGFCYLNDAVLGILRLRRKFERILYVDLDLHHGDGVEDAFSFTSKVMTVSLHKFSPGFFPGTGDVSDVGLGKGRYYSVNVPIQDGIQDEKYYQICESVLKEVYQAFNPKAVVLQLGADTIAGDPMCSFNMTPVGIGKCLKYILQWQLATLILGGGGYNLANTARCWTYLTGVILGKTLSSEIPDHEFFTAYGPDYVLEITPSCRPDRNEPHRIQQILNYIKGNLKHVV

[3] = test system: MDA-MB-231; assay: cells; format: functional, cell-based; settings: Homo sapiens, MDA-MB-231, 72 h
[4] = biological target: T3, Histone deacetylase 1 (Homo sapiens, UniProt Q13547); assay: Inhibition of human recombinant HDAC1 using fluorogenic HDAC substrate preincubated for 30 mins followed by substrate addition and measured after 15 mins by fluorogenic assay
[5] = test system: MCF7; assay: cells; format: functional, cell-based; settings: Homo sapiens, MCF7, 72 h
[6] = test system: A549; assay: cells; format: functional, cell-based; settings: Homo sapiens, A549, 72 h
[7] = test system: Vero; assay: cells; settings: Chlorocebus sabaeus, 72 h
[8] = test system: MDA-MB-231; assay: Cell cycle arrest in human MDA-MB-231 cells assessed as accumulation of cells at G1 phase at 5 uM incubated for 48 hrs RNase/PI staining based flow cytometry assay (reference value: 64.3 %); format: functional
Outline: (§1)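 MDA-MB-231 cells, 5*10⁶ per 10 cm plate, were grown in DMEM for 24 h and then dosed for 48 h from DMSO stocks (final DMSO 0.1%; DMSO as control). Cells were trypsinized, washed twice in cold PBS and fixed in 70% ethanol overnight at -20°C. They were treated with 200 ug/mL RNase for 30 min, stained with 50 ug/mL PI at RT for 30 min, and DNA content was read by flow cytometry.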

[9] = biological target: Signal transducer and activator of transcription 3 (Homo sapiens) (UniProt P40763); assay: Inhibition of STAT3 in human MDA-MB-231 cells assessed as slight down regulation of pSTAT3 expression at 50 to 100 uM after 24 hrs by western blot analysis; format: cell-based
Outline: (§2)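 MDA-MB-231 cells, 1*10⁶ per well, were grown in DMEM for 24 h, serum-starved for 24 h, then treated for 24 h from DMSO solutions (final DMSO 0.1%; DMSO control). Cells were lysed in RIPA with protease and phosphatase inhibitors and protein equalized by BCA. 20-40 µg was run on 4-20% gels and transferred to PVDF, which was blocked in 5% BSA. Primary antibodies were applied overnight and secondary for 1 h, and band intensities were quantified by infrared imaging.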

[10] = biological target: Signal transducer and activator of transcription 3 (Homo sapiens) (UniProt P40763); assay: Inhibition of STAT3 in human MDA-MB-231 cells assessed as downregulation of Bcl-xL expression after 24 hrs by western blot analysis; format: cell-based; outline: as §2
[11] = test system: MDA-MB-231; assay: Cell cycle arrest in human MDA-MB-231 cells assessed as accumulation of cells at G2 phase at 5 uM incubated for 48 hrs RNase/PI staining based flow cytometry assay (reference value: 17.4 %); format: functional; outline: as §1
[12] = biological target: Signal transducer and activator of transcription 3 (Homo sapiens) (UniProt P40763); assay: Inhibition of STAT3 in human MDA-MB-231 cells assessed as downregulation of cyclinD1 expression at 5 to 25 uM after 24 hrs by western blot analysis; format: cell-based; outline: as §2
[13] = biological target: Signal transducer and activator of transcription 3 (Homo sapiens) (UniProt P40763); assay: Inhibition of STAT3 in human MDA-MB-231 cells assessed as change in Bcl-2 expression at 0.8 to 1.6 uM after 24 hrs by western blot analysis; format: cell-based; outline: as §2
[14] = biological target: Signal transducer and activator of transcription 3 (Homo sapiens) (UniProt P40763); assay: Inhibition of STAT3 in human MDA-MB-231 cells assessed as upregulation of p-p38 expression after 24 hrs by western blot analysis; format: cell-based; outline: as §2
[15] = test system: MDA-MB-231; assay: Cell cycle arrest in human MDA-MB-231 cells assessed as accumulation of cells at G2 phase at 25 uM incubated for 48 hrs RNase/PI staining based flow cytometry assay (reference value: 17.4 %); format: functional; outline: as §1
[16] = biological target: Signal transducer and activator of transcription 3 (Homo sapiens) (UniProt P40763); assay: Inhibition of STAT3 in human MDA-MB-231 cells assessed as downregulation of cyclinD1 expression at 2.5 to 5 uM after 24 hrs by western blot analysis; format: cell-based; outline: as §2
[17] = biological target: T4, Protein deacetylase HDAC6 (Homo sapiens) (UniProt Q9UBN7); assay: Inhibition of HDAC6 in human MDA-MB-231 cells assessed as accumulation of acetylated tubulin at 12.5 to 50 uM by western blot analysis; format: cell-based
T4 sequence (whole entry): T1 sequence (Q9UBN7 whole entry)
Outline: (§3)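 MDA-MB-231 cells were grown in DMEM for 24 h, serum-starved for 24 h, then treated for 4 h (DMSO control). Lysates were made in RIPA with protease and phosphatase inhibitors and normalized by BCA. 20-40 µg was run on 4-20% gels and transferred to PVDF, which was blocked in 5% BSA. Membranes were probed overnight for acetyl-α-tubulin or acetyl-H4, then with secondary for 1 h, and bands were quantified by infrared imaging.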

[18] = test system: MDA-MB-231; assay: Cell cycle arrest in human MDA-MB-231 cells assessed as accumulation of cells at G2 phase at 12.5 uM incubated for 48 hrs RNase/PI staining based flow cytometry assay (reference value: 17.4 %); format: functional; outline: as §1
[19] = biological target: T3, Histone deacetylase 1; assay: Inhibition of HDAC1 in human MDA-MB-231 cells assessed as accumulation of acetylated H4 at 12.5 to 50 uM by western blot analysis; format: cell-based; outline: as §3
[20] = biological target: Signal transducer and activator of transcription 3 (Homo sapiens) (UniProt P40763); assay: Inhibition of STAT3 in human MDA-MB-231 cells assessed as slight downregulation of Bcl-2 expression at 5 to 25 uM after 24 hrs by western blot analysis; format: cell-based; outline: as §2
[21] = test system: MDA-MB-231; assay: Cell cycle arrest in human MDA-MB-231 cells assessed as accumulation of cells at G2 phase at 12.5 uM incubated for 48 hrs by flow cytometry (reference value: […] %)
[22] = test system: MDA-MB-231; assay: Cell cycle arrest in human MDA-MB-231 cells assessed as accumulation of cells at S phase at 12.5 uM incubated for 48 hrs RNase/PI staining based flow cytometry assay (reference value: […] %); format: functional; outline: as §1
[23] = test system: MDA-MB-231; assay: Cell cycle arrest in human MDA-MB-231 cells assessed as accumulation of cells at S phase at 25 uM incubated for 48 hrs RNase/PI staining based flow cytometry assay (reference value: 11.5 %); format: functional; outline: as §1
[24] = test system: MDA-MB-231; assay: Cell cycle arrest in human MDA-MB-231 cells assessed as accumulation of cells at G1 phase at 25 uM incubated for 48 hrs RNase/PI staining based flow cytometry assay (reference value: 64.3 %); format: functional; outline: as §1
[25] = biological target: Signal transducer and activator of transcription 3 (Homo sapiens) (UniProt P40763); assay: Inhibition of STAT3 in human MDA-MB-231 cells assessed as effect on pSTAT3 expression at 5 to 25 uM after 24 hrs by western blot analysis; format: cell-based; outline: as §2

Sequence of Signal transducer and activator of transcription 3 (Homo sapiens) (P40763 whole entry): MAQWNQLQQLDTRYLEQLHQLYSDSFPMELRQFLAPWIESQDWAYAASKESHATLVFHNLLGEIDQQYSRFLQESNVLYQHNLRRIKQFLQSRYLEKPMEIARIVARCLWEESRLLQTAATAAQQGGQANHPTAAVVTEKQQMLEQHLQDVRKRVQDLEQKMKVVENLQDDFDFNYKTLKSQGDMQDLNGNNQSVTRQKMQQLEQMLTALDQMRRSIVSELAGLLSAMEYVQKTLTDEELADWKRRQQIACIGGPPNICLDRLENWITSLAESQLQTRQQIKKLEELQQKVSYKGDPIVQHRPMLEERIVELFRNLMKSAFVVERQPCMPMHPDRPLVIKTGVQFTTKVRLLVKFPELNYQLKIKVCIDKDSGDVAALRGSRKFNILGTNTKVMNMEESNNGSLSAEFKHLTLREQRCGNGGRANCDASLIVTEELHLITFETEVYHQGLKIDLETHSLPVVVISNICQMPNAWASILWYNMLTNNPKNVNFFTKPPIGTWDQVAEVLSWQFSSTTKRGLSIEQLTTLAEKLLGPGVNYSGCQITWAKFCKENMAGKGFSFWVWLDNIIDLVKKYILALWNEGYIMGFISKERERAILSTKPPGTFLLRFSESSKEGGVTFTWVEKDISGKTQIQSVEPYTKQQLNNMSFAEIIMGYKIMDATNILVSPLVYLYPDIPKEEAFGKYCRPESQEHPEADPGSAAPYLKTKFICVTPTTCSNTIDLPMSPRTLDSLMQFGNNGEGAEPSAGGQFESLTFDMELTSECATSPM
T3 sequence (Q13547 whole entry): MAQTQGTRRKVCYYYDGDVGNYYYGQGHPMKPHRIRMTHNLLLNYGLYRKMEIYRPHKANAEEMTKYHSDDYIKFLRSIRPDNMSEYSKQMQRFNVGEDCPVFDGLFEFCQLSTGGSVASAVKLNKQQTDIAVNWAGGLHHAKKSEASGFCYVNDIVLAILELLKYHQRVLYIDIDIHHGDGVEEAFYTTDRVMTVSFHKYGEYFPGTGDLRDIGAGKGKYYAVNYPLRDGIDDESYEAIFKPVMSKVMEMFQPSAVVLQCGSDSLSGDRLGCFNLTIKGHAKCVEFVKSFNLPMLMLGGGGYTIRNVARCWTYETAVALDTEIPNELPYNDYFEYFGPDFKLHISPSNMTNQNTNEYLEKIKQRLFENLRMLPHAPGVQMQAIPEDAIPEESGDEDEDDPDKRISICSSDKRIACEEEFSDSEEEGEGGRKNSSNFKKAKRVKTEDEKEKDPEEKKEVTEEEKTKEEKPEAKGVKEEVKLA

SMILES: CCc1nc(N)nc(N)c1-c1ccc(-c2cn(CCCCCC(=O)NO)nn2)cc1
- IC50 [1]: 0.046 µM
- IC50 [2]: 2.8 µM
- IC50 [3]: 38.4 µM
- IC50 [4]: 0.26 µM

SMILES: CCOC(=O)CCCCCCCn1cc(-c2ccc(-c3c(N)nc(N)nc3CC)cc2)nn1
- IC50 [3]: 94.9 µM
- IC50 [5]: 96.6 µM
- IC50 [6]: 114 µM
- IC50 [7]: 113 µM

SMILES: O=C(CCCCCCC(=O)Nc1ccccc1)NO [VORINOSTAT]
- Activity [8]: 18.2%
- inhibition [9]: Active
- inhibition [10]: Dose-dependent effect
- Activity [11]: 65.1%
- inhibition [12]: Active
- inhibition [13]: inactive
- inhibition [14]: Dose-dependent effect

SMILES: CCc1nc(N)nc(N)c1-c1ccc(-c2cn(CCCCCCCC(=O)NO)nn2)cc1
- IC50 [1]: 0.021 µM
- Activity [15]: 70.6%
- inhibition [16]: Active
- inhibition [17]: Active
- Activity [18]: 66.8%
- inhibition [19]: Active
- inhibition [20]: Active
- IC50 [3]: 21.4 µM
- IC50 [4]: 0.21 µM
- Activity [21]: 24%
- Activity [22]: 5.17%
- inhibition [10]: Dose-dependent effect
- Activity [23]: 1.63%
- Activity [24]: 22.1%
- IC50 [5]: 83.3 µM
- inhibition [14]: Dose-dependent effect
- inhibition [25]: inactive
- IC50 [6]: 88.5 µM
